{
  "source": "paper PMC5542862",
  "about": "(Microcirculation (New York, N.Y. : 1994), 2017)",
  "key": {"[1]": {"test_system": "arcade and terminal arterioles of the hamster cheek pouch", "type": "in vivo", "settings": "for Effect of muscarinic blockade on vasoactivity (in words): atropine 10^−7 M in tissue bath; for Effect of beta-adrenergic blockade on dilation (in words): propranolol 10^−6M in tissue bath; for Dose range of vasodilation / Control Dose Max dilation / Control (%) Max dilation: quiescent tissue; for Dose range of vasodilation: mucocutaneous microvasculature; for Control Dose Max dilation: 60-second micropipette exposure; for Control (%) Max dilation: at the dose of max dilation", "summary_of_the_method": "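Adult male hamsters were anaesthetised with pentobarbital (70 mg/kg), tracheostomised and kept at 37 °C. The left cheek pouch was superfused with 37 °C bicarbonate-buffered saline and rested 30 min. Test compound was given by micropipette (10–20 μm tip, with FITC-dextran 10−6M) at the arcade–terminal junction for 60 s, then 5 min recovery. One full concentration series per site, 2–4 sites ≥1000 μm apart. Fractional diameter change = (baseline−peak)/baseline; repeated-measures ANOVA.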"}, "[2]": {"test_system": "arcade and terminal arterioles of the hamster cheek pouch", "assay": "Hamster cheek pouch intravital microscopy, nitrosative stress model", "type": "in vivo", "settings": "for Vasoactive response after stress compared with before (in words): nitrosative stress, agent 10^−4M by micropipette, n=35; for Effect of nitrosative stress on the concentration response (in words): SNP 10^−4M in tissue bath for 2 minutes; for Stress (%) Max dilation: after stress, at the dose of max dilation", "summary_of_the_method": "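Anaesthetised male hamster cheek pouch, superfused with 37 °C bicarbonate saline. Stress: SNP 10−4M washed into the bath for 2 min, with endothelial dysfunction checked by micropipette acetylcholine 10−4M. Test compound was given by micropipette for 60 s with 5 min recovery, 15 min–3 h after stress, at most four exposures per site. Response = (baseline−peak)/baseline from video; repeated-measures ANOVA, unpaired t-test.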"}, "PDGF-BB [3]": {"test_system": "PDGF-BB", "settings": "Lin, et al., 2014, Zhu; cited from earlier work"}, "PDGF-BB [4]": {"molecular_target": "PDGF-BB", "settings": "cited from earlier work; for Kd: read-out: KD for PDGF-BB binding"}, "[5]": {"test_system": "arcade and terminal arterioles of the hamster cheek pouch", "type": "in vivo", "settings": "20s, 50 °C, within 500 μm of heat rim", "summary_of_the_method": "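In the superfused cheek pouch of anaesthetised male hamsters, a thermocouple-controlled microcautery Pt wire (300 μm) applied 50 °C for 20 s. After 15 min, micropipette exposures (60 s, 5 min recovery) were mapped to 1000 μm from the heat rim; only sites within 500 μm are reported. Diameter change = (baseline−peak)/baseline from video; repeated-measures ANOVA or unpaired t-test, α 0.05.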"}, "[6]": {"test_system": "adult human dermal fibroblasts", "settings": "cited from earlier work"}, "[7]": {"test_system": "thermal burn injury progression", "settings": "rat hot comb model; cited from earlier work"}},
  "note": "Read-outs that look alike come from different tables or passages of the source.",
  "data": [
    {"compound": "CC(=O)OCC[N+](C)(C)C", "note": "[acetylcholine, reference compound]", "values": [
      {"measurement": "Diameter change, fractional change from baseline", "setting": "[1]; arcade arterioles, acetylcholine 10^−4M with atropine (10^−7 M), mean ± SD, n=26 sites", "result": "0.03±0.15"},
      {"measurement": "Diameter change, fractional change from baseline", "setting": "[1]; arcade arterioles, acetylcholine 10^−4M, no blocker, mean ± SD, n=26 sites", "result": "0.50±0.36"},
      {"measurement": "Diameter change, fractional change from baseline", "setting": "[1]; terminal arterioles, acetylcholine 10^−4M with atropine (10^−7 M), mean ± SD, n=26 sites", "result": "0.03±0.10"},
      {"measurement": "Diameter change, fractional change from baseline", "setting": "[1]; terminal arterioles, acetylcholine 10^−4M, no blocker, mean ± SD, n=26 sites", "result": "0.49±0.28"}
    ]},
    {"compound": "Nc1ncnc2c1ncn2[C@@H]1O[C@H](CO)[C@@H](O)[C@H]1O", "note": "[adenosine, reference compound]", "values": [
      {"measurement": "Diameter change, fractional change from baseline", "setting": "[1]; arcade arterioles, adenosine 10^−4 M, mean ± SD", "result": "0.54±0.35"},
      {"measurement": "Diameter change, fractional change from baseline", "setting": "[1]; terminal arterioles, adenosine 10^−4 M, mean ± SD", "result": "0.60±0.43"},
      {"measurement": "Vasoactive response after stress compared with before (in words)", "setting": "[2]", "result": "compromised"}
    ]},
    {"compound": "CC(C)NCC(O)c1ccc(O)c(O)c1", "note": "(stereo not drawn) [isoproterenol, reference compound]", "values": [
      {"measurement": "Diameter change, fractional change from baseline", "setting": "[1]; arcade arterioles, isoproterenol 10^−7M with propranolol (10^−6M), mean ± SD, n=23 sites", "result": "0.00±0.11"},
      {"measurement": "Diameter change, fractional change from baseline", "setting": "[1]; arcade arterioles, isoproterenol 10^−7M, no blocker, mean ± SD, n=23 sites", "result": "0.41±0.3"},
      {"measurement": "Diameter change, fractional change from baseline", "setting": "[1]; terminal arterioles, isoproterenol 10^−6M with carazolol 10^−9M, mean+sem, significant constriction", "result": "−0.50+0.15"},
      {"measurement": "Diameter change, fractional change from baseline", "setting": "[1]; terminal arterioles, isoproterenol 10^−7M with propranolol (10^−6M), mean ± SD, n=23 sites", "result": "0.01±0.00"},
      {"measurement": "Diameter change, fractional change from baseline", "setting": "[1]; terminal arterioles, isoproterenol 10^−7M, no blocker, mean ± SD, n=23 sites", "result": "0.43±0.34"}
    ]},
    {"compound": "CNC[C@H](O)c1cccc(O)c1", "note": "[phenylephrine, reference compound]", "values": [
      {"measurement": "Diameter change, fractional change from baseline", "setting": "[1]; arcade arterioles, phenylephrine 10^−5M, no blocker, mean ± SD, n=23 sites", "result": "−0.52±0.18"},
      {"measurement": "Diameter change, fractional change from baseline", "setting": "[1]; arcade arterioles, phenylephrine 10^−6M, mean ± SD", "result": "−0.53±0.18"},
      {"measurement": "Diameter change, fractional change from baseline", "setting": "[1]; terminal arterioles, phenylephrine 10^−5M, no blocker, mean ± SD, n=23 sites", "result": "−0.48±0.16"},
      {"measurement": "Diameter change, fractional change from baseline", "setting": "[1]; terminal arterioles, phenylephrine 10^−6M, mean ± SD", "result": "−0.48±0.16"},
      {"measurement": "Vasoactive response after stress compared with before (in words)", "setting": "[2]", "result": "unaffected"}
    ]},
    {"compound": "FN: Full-length plasma fibronectin", "values": [
      {"measurement": "Vasoactive response in quiescent tissue (in words)", "setting": "[1]; arcade and terminal arterioles, 10^−16–10^−4M by micropipette, N=5–8 per peptide", "result": "induced only vasodilation"},
      {"measurement": "Effect of muscarinic blockade on vasoactivity (in words)", "setting": "[1]", "result": "no effect"},
      {"measurement": "Effect of combined alpha- and beta-adrenergic blockade (in words)", "setting": "[1]; phentolamine 10^−5M plus propranolol 10^−6M", "result": "eliminated only the vasodilation with the peptides and not FN"},
      {"measurement": "Effect of beta-adrenergic blockade on dilation (in words)", "setting": "[1]; arcade and terminal arterioles", "result": "significantly diminished dilation"}
    ]},
    {"compound": "ILRWRPK [P7]", "values": [
      {"measurement": "Effect of muscarinic blockade on vasoactivity (in words)", "setting": "[1]", "result": "no effect"},
      {"measurement": "Effect of beta-adrenergic blockade on dilation (in words)", "setting": "[1]; arcade and terminal arterioles", "result": "prevented vasodilation"},
      {"measurement": "Dose range of vasodilation", "setting": "[1]", "result": "10^−9–10^−8 M"},
      {"measurement": "Control Dose Max dilation", "setting": "[1]; terminal arterioles", "result": "10^−8M"},
      {"measurement": "Control (%) Max dilation", "setting": "[1]; terminal arterioles", "result": 28, "unit": "%"},
      {"measurement": "Effect of nitrosative stress on the concentration response (in words)", "setting": "[2]", "result": "left shift"},
      {"measurement": "Stress (%) Max dilation", "setting": "[2]", "result": 29, "unit": "%"},
      {"measurement": "FN/PDGF-BB binding inhibition", "setting": "PDGF-BB [3]", "result": 0.1, "unit": "%"},
      {"measurement": "Kd", "setting": "PDGF-BB [4]", "result": 1000, "unit": "nM"}
    ]},
    {"compound": "LRWRPK [P39]", "values": [
      {"measurement": "Control (%) Max dilation", "setting": "[1]; terminal arterioles", "result": 8, "unit": "%"},
      {"measurement": "FN/PDGF-BB binding inhibition", "setting": "PDGF-BB [3]", "result": 0.0, "unit": "%"}
    ]},
    {"compound": "PSHISKYILRWRPK [EVA-1, epiviosamine-1]", "values": [
      {"measurement": "Effect of muscarinic blockade on vasoactivity (in words)", "setting": "[1]", "result": "no effect"},
      {"measurement": "Effect of beta-adrenergic blockade on dilation (in words)", "setting": "[1]; arcade and terminal arterioles", "result": "prevented vasodilation"},
      {"measurement": "Dose range of vasodilation", "setting": "[1]", "result": "10^−9–10^−8 M"},
      {"measurement": "Control Dose Max dilation", "setting": "[1]; terminal arterioles", "result": "10^−9M"},
      {"measurement": "Control (%) Max dilation", "setting": "[1]; terminal arterioles", "result": 22, "unit": "%"},
      {"measurement": "Effect of nitrosative stress on the concentration response (in words)", "setting": "[2]", "result": "left shift"},
      {"measurement": "Stress (%) Max dilation", "setting": "[2]", "result": 32, "unit": "%"},
      {"measurement": "Dilation at 10^−8M after thermal stress (in words)", "setting": "[5]; arcade arterioles", "result": "reversed to constriction"},
      {"measurement": "Response to sub-nanomolar dose after thermal stress (in words)", "setting": "[5]; both arteriolar types", "result": "significant vasodilation"},
      {"measurement": "Dilation at 10^−8M after thermal stress (in words)", "setting": "[5]; terminal arterioles", "result": "eliminated"},
      {"measurement": "Dose conferring survival activity", "setting": "[6]", "result": "10^−7 M"},
      {"measurement": "FN/PDGF-BB binding inhibition", "setting": "PDGF-BB [3]", "result": 95.5, "unit": "%"},
      {"measurement": "Dose range binding PDGF-BB", "setting": "PDGF-BB [4]", "result": "10^−8–10^−7 M"},
      {"measurement": "Kd", "setting": "PDGF-BB [4]", "result": 200, "unit": "nM"},
      {"measurement": "Effect on thermal burn injury progression (in words)", "setting": "[7]", "result": "limits thermal burn injury progression"}
    ]},
    {"compound": "RWRPK [P37]", "values": [
      {"measurement": "Effect of beta-adrenergic blockade on dilation (in words)", "setting": "[1]; arcade and terminal arterioles", "result": "prevented vasodilation"},
      {"measurement": "Control (%) Max dilation", "setting": "[1]; terminal arterioles", "result": 19, "unit": "%"},
      {"measurement": "Effect of nitrosative stress on the concentration response (in words)", "setting": "[2]", "result": "left shift"},
      {"measurement": "Stress (%) Max dilation", "setting": "[2]", "result": 45, "unit": "%"},
      {"measurement": "FN/PDGF-BB binding inhibition", "setting": "PDGF-BB [3]", "result": 0.0, "unit": "%"}
    ]},
    {"compound": "YILRWRPK [P18]", "values": [
      {"measurement": "Effect of beta-adrenergic blockade on dilation (in words)", "setting": "[1]; arcade and terminal arterioles", "result": "prevented vasodilation"},
      {"measurement": "Control Dose Max dilation", "setting": "[1]; terminal arterioles", "result": "10^−8M"},
      {"measurement": "Control (%) Max dilation", "setting": "[1]; terminal arterioles", "result": 26, "unit": "%"},
      {"measurement": "FN/PDGF-BB binding inhibition", "setting": "PDGF-BB [3]", "result": 26, "unit": "%"}
    ]},
    {"compound": "nitroprusside [reference compound]", "values": [
      {"measurement": "Vasoactive response after stress compared with before (in words)", "setting": "[2]", "result": "not compromised"}
    ]}
  ]
}
